Measured values from ChEMBL document CHEMBL3259528, “Exploring 5-nitrofuran derivatives against nosocomial pathogens: synthesis, antimicrobial activity and chemometric analysis” (2014).
Values after ≈ are worked out from the molar mass of the structure shown. Active and inactive are the calls of the source. The calls are words filed in the database; no cut-off is given here.

Experiments:
Serratia marcescens [1] = experiment: Antimicrobial activity against Serratia marcescens ATCC 14576 at 128 uM after 24 to 48 hrs by two-fold broth microdilution method; assay type: functional, organism-based
How it was run: (§1)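 Antibacterial microdilution in CAMH, inoculum 0.5 McFarland diluted in saline/CAMH, 35 °C for 18 h, with further reads at 24 and 48 h. Activity is scored at the maximum tested concentration, 128 µM. Triplicate.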

Escherichia coli [2] = experiment: Antimicrobial activity against Escherichia coli ATCC 25922 at 128 uM after 24 to 48 hrs by two-fold broth microdilution method; assay type: functional, organism-based; how it was run: as §1
Candida albicans [3] = experiment: Antimicrobial activity against Candida albicans ATCC 537Y at 64 uM after 48 hrs by two-fold broth microdilution method; assay type: functional, organism-based
How it was run: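 Single top concentration of the antifungal microdilution: RPMI 1640, inoculum 0.5 McFarland diluted in saline/RPMI, 35 °C for 48 h. Activity is judged at the highest tested level, 64 µM. Run in triplicate.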

Enterobacter cloacae [4] = experiment: Antimicrobial activity against Enterobacter cloacae ATCC 23355 at 128 uM after 24 to 48 hrs by two-fold broth microdilution method; assay type: functional, organism-based; how it was run: as §1
Staphylococcus aureus [5] = experiment: Antimicrobial activity against Staphylococcus aureus ATCC 29213 after 24 to 48 hrs by two-fold broth microdilution method; assay type: functional
Staphylococcus aureus [6] = experiment: Antimicrobial activity against multidrug-resistant Staphylococcus aureus VISA3 […] by two-fold broth microdilution method; assay type: functional
Enterococcus faecalis [7] = experiment: Antimicrobial activity against Enterococcus faecalis ATCC 29212 at 128 uM after 24 to 48 hrs by two-fold broth microdilution method; assay type: functional, organism-based; how it was run: as §1
Staphylococcus aureus [8] = experiment: Antimicrobial activity against Staphylococcus aureus ATCC 29213 after 18 hrs by modified broth microdilution method; assay type: functional
How it was run: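 PGI90, the concentration giving 90% growth inhibition, fitted with an exponential growth curve from at least seven concentrations of the MIC assay. Inhibition % = [(Ac − Ap)/Ac] × 100 from A620 of drug-free control versus drug-treated culture. Checked by a modified broth microdilution (Phase 2).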

Klebsiella pneumoniae [9] = experiment: Antimicrobial activity against Klebsiella pneumoniae ATCC 700603 at 128 uM after 24 to 48 hrs by two-fold broth microdilution method; assay type: functional, organism-based; how it was run: as §1
Escherichia coli [10] = experiment: Antimicrobial activity against Escherichia coli ATCC 25922 after 24 to 48 hrs by two-fold broth microdilution method; assay type: functional
Enterobacter cloacae [11] = experiment: Antimicrobial activity against Enterobacter cloacae ATCC 23355 after 24 to 48 hrs by two-fold broth microdilution method; assay type: functional
Enterococcus faecalis [12] = experiment: Antimicrobial activity against Enterococcus faecalis ATCC 29212 after 24 to 48 hrs by two-fold broth microdilution method; assay type: functional
Candida albicans [13] = experiment: Antimicrobial activity against Candida albicans ATCC 537Y after 48 hrs by two-fold broth microdilution method; assay type: functional
How it was run: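 Two-fold serial dilutions in RPMI 1640 per CLSI M27-A2. Stocks in DMSO/RPMI 1:20 v/v. Test range 1.0–64 µM. Inoculum set to 0.5 McFarland, then diluted in saline and RPMI 1640. Plates held at 35 °C for 48 h. MIC is the lowest concentration giving prominent growth reduction. Run in triplicate.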

Klebsiella pneumoniae [14] = experiment: Antimicrobial activity against Klebsiella pneumoniae ATCC 700603 after 24 to 48 hrs by two-fold broth microdilution method; assay type: functional
How it was run: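 Two-fold serial dilutions in cation-adjusted Mueller–Hinton broth per CLSI M100-S2. Stocks in DMSO/CAMH 1:10 v/v. Range 2.0–128 µM. Inoculum set to 0.5 McFarland, then diluted in saline and CAMH. Incubated at 35 °C for 18 h. MIC is the lowest concentration with no visible growth. Plates also read at 24 and 48 h as sterility control. Triplicate.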

Serratia marcescens [15] = experiment: Antimicrobial activity against Serratia marcescens ATCC 14576 after 24 to 48 hrs by two-fold broth microdilution method; assay type: functional
Staphylococcus aureus [16] = experiment: Antimicrobial activity against Staphylococcus aureus ATCC 29213 at 128 uM after 24 to 48 hrs by two-fold broth microdilution method; assay type: functional, organism-based; how it was run: as §1

| MIC (Staphylococcus aureus [5]) [µM] | MIC (Escherichia coli [10]) [µM] | MIC (Enterococcus faecalis [12]) [µM] | MIC (Enterobacter cloacae [11]) [µM] | SMILES | Activity (Serratia marcescens [1]) | Activity (Escherichia coli [2]) | Activity (Candida albicans [3]) | Activity (Enterobacter cloacae [4]) | MIC90 (Staphylococcus aureus [5]) [µM] | MIC (Staphylococcus aureus [6]) [µM] | Activity (Enterococcus faecalis [7]) | log(1/MIC>90) (Staphylococcus aureus [8]) | Activity (Klebsiella pneumoniae [9]) | MIC90 (Escherichia coli [10]) [µM] | further results |
| --- | --- | --- | --- | --- | --- | --- | --- | --- | --- | --- | --- | --- | --- | --- | --- |
| 4 (≈ 1.29 µg/mL) | 4 (≈ 1.29 µg/mL) | 8 (≈ 2.59 µg/mL) | 4 (≈ 1.29 µg/mL) | O=C(N[C@H](CO)[C@H](O)c1ccc([N+](=O)[O-])cc1)C(Cl)Cl [CHLORAMPHENICOL] | – | – | – | – | – | – | – | – | inactive | – | MIC (Serratia marcescens [15]): 8 µM (≈ 2.59 µg/mL) |
| 4 (≈ 1.35 µg/mL) | – | – | – | NS(=O)(=O)c1ccc(C(=O)N/N=C/c2ccc([N+](=O)[O-])o2)cc1 | inactive | inactive | inactive | inactive | 8.34 (≈ 2.82 µg/mL) | – | inactive | 5.08 | inactive | – | – |
| 4 (≈ 1.21 µg/mL) | 32 (≈ 9.67 µg/mL) | – | – | CN(C)c1ccc(C(=O)N/N=C/c2ccc([N+](=O)[O-])o2)cc1 | inactive | – | inactive | inactive | 7.7 (≈ 2.33 µg/mL) | – | inactive | 5.11 | inactive | 55 (≈ 16.6 µg/mL) | – |
| < 20 | < 20 | < 20 | < 20 | C[C@H]1COc2c(N3CCN(C)CC3)c(F)cc3c(=O)c(C(=O)O)cn1c23 [LEVOFLOXACIN] | – | – | – | – | – | – | – | – | – | – | MIC (Klebsiella pneumoniae [14]): < 20 µM; MIC (Serratia marcescens [15]): < 20 µM |
| 2 (≈ 0.676 µg/mL) | – | – | – | O=C(N/N=C/c1ccc([N+](=O)[O-])o1)c1ccc(Br)cc1 | inactive | inactive | inactive | inactive | 4.5 (≈ 1.52 µg/mL) | – | inactive | 5.35 | inactive | – | – |
| 16 (≈ 3.81 µg/mL) | – | 16 (≈ 3.81 µg/mL) | 8 (≈ 1.91 µg/mL) | O=C1CN(/N=C/c2ccc([N+](=O)[O-])o2)C(=O)N1 [NITROFURANTOIN] | inactive | – | – | – | – | – | – | – | inactive | – | – |
| 2 (≈ 0.548 µg/mL) | 8 (≈ 2.19 µg/mL) | 4 (≈ 1.1 µg/mL) | 4 (≈ 1.1 µg/mL) | Nc1ccc(C(=O)N/N=C/c2ccc([N+](=O)[O-])o2)cc1 | inactive | – | inactive | – | 4.77 (≈ 1.31 µg/mL) | – | – | 5.32 | inactive | 15.9 (≈ 4.36 µg/mL) | MIC90 (Enterobacter cloacae [11]): 6.8 µM (≈ 1.86 µg/mL); MIC90 (Enterococcus faecalis [12]): 5.63 µM (≈ 1.54 µg/mL) |
| < 20 | < 20 | < 20 | 8 (≈ 2.8 µg/mL) | CC1(C)S[C@@H]2[C@H](NC(=O)[C@H](N)c3ccccc3)C(=O)N2[C@H]1C(=O)O [AMPICILLIN] | inactive | – | – | – | – | – | – | – | inactive | – | – |

Further lines, the compound ahead of its results:

| SMILES | MIC (Staphylococcus aureus [5]) [µM] | MIC (Escherichia coli [10]) [µM] | MIC (Enterococcus faecalis [12]) [µM] | MIC (Enterobacter cloacae [11]) [µM] | Activity (Serratia marcescens [1]) | Activity (Escherichia coli [2]) | Activity (Candida albicans [3]) | Activity (Enterobacter cloacae [4]) | MIC90 (Staphylococcus aureus [5]) [µM] | MIC (Staphylococcus aureus [6]) [µM] | Activity (Enterococcus faecalis [7]) | log(1/MIC>90) (Staphylococcus aureus [8]) | Activity (Klebsiella pneumoniae [9]) | MIC90 (Escherichia coli [10]) [µM] | further results |
| --- | --- | --- | --- | --- | --- | --- | --- | --- | --- | --- | --- | --- | --- | --- | --- |
| O=C(N/N=C/c1ccc([N+](=O)[O-])o1)c1ccc(I)cc1 | 2 (≈ 0.77 µg/mL) | – | – | – | inactive | inactive | inactive | inactive | 2.78 (≈ 1.07 µg/mL) | 2 (≈ 0.77 µg/mL) | inactive | 5.56 | inactive | – | – |
| CCCc1ccc(C(=O)N/N=C/c2ccc([N+](=O)[O-])o2)cc1 | 2 (≈ 0.603 µg/mL) | 64 (≈ 19.3 µg/mL) | 64 (≈ 19.3 µg/mL) | – | – | – | – | – | 2.56 (≈ 0.771 µg/mL) | 2 (≈ 0.603 µg/mL) | – | 5.59 | – | 69.8 (≈ 21 µg/mL) | MIC90 (Enterobacter cloacae [11]): 69.8 µM (≈ 21 µg/mL); MIC90 (Enterococcus faecalis [12]): 73.2 µM (≈ 22.1 µg/mL); MIC (Candida albicans [13]): 32 µM (≈ 9.64 µg/mL); MIC90 (Candida albicans [13]): 42.1 µM (≈ 12.7 µg/mL); MIC (Klebsiella pneumoniae [14]): 64 µM (≈ 19.3 µg/mL); MIC90 (Klebsiella pneumoniae [14]): 74.8 µM (≈ 22.5 µg/mL); MIC (Serratia marcescens [15]): 64 µM (≈ 19.3 µg/mL); MIC90 (Serratia marcescens [15]): 66.3 µM (≈ 20 µg/mL) |
| O=C(N/N=C/c1ccc([N+](=O)[O-])o1)c1ccc(O)cc1 [NIFUROXAZIDE] | 4 (≈ 1.1 µg/mL) | 32 (≈ 8.81 µg/mL) | 8 (≈ 2.2 µg/mL) | 32 (≈ 8.81 µg/mL) | inactive | – | inactive | – | 8.87 (≈ 2.44 µg/mL) | 8 (≈ 2.2 µg/mL) | – | 5.05 | inactive | 42 (≈ 11.6 µg/mL) | MIC90 (Enterobacter cloacae [11]): 31.2 µM (≈ 8.59 µg/mL); MIC90 (Enterococcus faecalis [12]): 10.6 µM (≈ 2.93 µg/mL) |
| CCCOc1ccc(C(=O)N/N=C/c2ccc([N+](=O)[O-])o2)cc1 | 2 (≈ 0.635 µg/mL) | 64 (≈ 20.3 µg/mL) | 64 (≈ 20.3 µg/mL) | – | – | – | – | – | 2.47 (≈ 0.784 µg/mL) | 4 (≈ 1.27 µg/mL) | – | 5.61 | – | 65.8 (≈ 20.9 µg/mL) | MIC90 (Enterobacter cloacae [11]): 69.8 µM (≈ 22.2 µg/mL); MIC90 (Enterococcus faecalis [12]): 73.5 µM (≈ 23.3 µg/mL); MIC (Candida albicans [13]): 32 µM (≈ 10.2 µg/mL); MIC90 (Candida albicans [13]): 40.8 µM (≈ 12.9 µg/mL); MIC (Klebsiella pneumoniae [14]): 64 µM (≈ 20.3 µg/mL); MIC90 (Klebsiella pneumoniae [14]): 71.5 µM (≈ 22.7 µg/mL); MIC (Serratia marcescens [15]): 64 µM (≈ 20.3 µg/mL); MIC90 (Serratia marcescens [15]): 66.7 µM (≈ 21.2 µg/mL) |
| CC(=O)N1N=C(c2ccc(C(C)(C)C)cc2)OC1c1ccc([N+](=O)[O-])o1 (stereo not given) | – | – | – | – | inactive | inactive | inactive | inactive | – | – | inactive | – | inactive | – | Activity (Staphylococcus aureus [16]): inactive |
| CCCOc1ccc(C2=NN(C(C)=O)C(c3ccc([N+](=O)[O-])o3)O2)cc1 (stereo not given) | – | – | – | – | inactive | inactive | inactive | inactive | – | – | inactive | – | inactive | – | Activity (Staphylococcus aureus [16]): inactive |
| O=C(N/N=C/c1ccc([N+](=O)[O-])o1)c1ccc([N+](=O)[O-])cc1 | 2 (≈ 0.608 µg/mL) | – | – | – | inactive | inactive | inactive | inactive | 3 (≈ 0.913 µg/mL) | 4 (≈ 1.22 µg/mL) | inactive | 5.48 | inactive | – | – |
